pIC50: −log10 of the molar value. Some results are limits rather than exact numbers.

This passage reports IC50, inhibition and logD results from ChEMBL document CHEMBL1138053, “Design, synthesis, and structure-activity relationships of thieno[2,3-b]pyridin-4-one derivatives as a novel class of potent, orally active, non-peptide luteinizing hormone-releasing hormone receptor antagonists” (J Med Chem, 2006).

For one data set, the target named is T1, Gonadotropin-releasing hormone receptor (Homo sapiens, UniProt P30968).
T1 sequence (P30968 whole entry): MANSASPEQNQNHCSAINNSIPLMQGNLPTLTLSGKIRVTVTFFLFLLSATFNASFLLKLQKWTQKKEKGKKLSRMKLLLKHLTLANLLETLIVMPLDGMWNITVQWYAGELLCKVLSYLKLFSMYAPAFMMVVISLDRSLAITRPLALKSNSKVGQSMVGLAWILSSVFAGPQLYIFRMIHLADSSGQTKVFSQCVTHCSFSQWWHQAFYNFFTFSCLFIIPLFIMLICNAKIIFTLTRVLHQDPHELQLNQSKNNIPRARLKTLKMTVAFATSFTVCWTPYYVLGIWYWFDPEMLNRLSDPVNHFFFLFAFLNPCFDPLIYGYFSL
The data set can be described thus: Inhibition of [125I]leuprorelin binding to human recombinant LHRH receptor expressed in CHO cells.
Settings: not given
The class given is cell-based.
As to `CCOC(=O)c1cn(Cc2ccccc2[N+](=O)[O-])c2sc(-c3ccc(OC)cc3)c(CN(C)Cc3ccccc3)c2c1=O`, the pIC50 was 7.00.

With `CCOC(=O)c1cn(Cc2ccccc2F)c2sc(-c3ccc(N(C)C(=O)NC)cc3)c(CN(C)Cc3ccccc3)c2c1=O`, the pIC50 was 8.70.

As for `CCOC(=O)c1cn(Cc2ccccc2OC)c2sc(-c3ccc(OC)cc3)c(CNCc3ccccc3)c2c1=O`, the pIC50 was 5.70.

`CCOC(=O)c1cn(Cc2ccccc2OC)c2sc(-c3ccccc3)c(CN(C)Cc3ccccc3)c2c1=O`: the pIC50 is 6.70.

`CCOC(=O)c1cn(Cc2cccc(OC)c2)c2sc(-c3ccc(OC)cc3)c(CN(C)Cc3ccccc3)c2c1=O`: the pIC50 is 6.40.

Regarding `CC(C)C(=O)c1cn(Cc2c(F)cccc2F)c2sc(-c3ccc(NC(=O)C(C)(C)O)cc3)c(CN(C)Cc3ccccc3)c2c1=O`, the pIC50 is 9.70.

Regarding `CCOC(=O)c1cn(Cc2ccccc2F)c2sc(-c3ccc(NC(=O)Nc4ccccc4)cc3)c(CN(C)Cc3ccccc3)c2c1=O`, the pIC50 was 7.52.

As to `CCOC(=O)c1cn(C)c2sc(-c3ccc(OC)cc3)c(CN(C)Cc3ccccc3)c2c1=O`, the pIC50 is 5.30.

On to `CCOC(=O)c1cn(Cc2ccccc2F)c2sc(-c3ccc(OC)cc3)c(CN(C)Cc3ccccc3)c2c1=O`, for which the pIC50 is 7.52.

As for `CCOC(=O)c1cn(Cc2c(F)cccc2F)c2sc(-c3ccc(NC(=O)C(C)C)cc3)c(CN(C)Cc3ccccc3)c2c1=O`, the pIC50 is 9.70.

Turning to `CCOC(=O)c1cn(Cc2ccccc2OC)c2sc(-c3ccc(OC)cc3)c(C)c2c1=O`, the pIC50 is 5.00.

Take `CC(C)C(=O)c1cn(Cc2c(F)cccc2F)c2sc(-c3ccc(NC(=O)C4(O)CC4)cc3)c(CN(C)Cc3ccccc3)c2c1=O`: the pIC50 was 10.00.

For the molecule `CC(C)C(=O)c1cn(Cc2c(F)cccc2F)c2sc(-c3ccc(NC(=O)CN)cc3)c(CN(C)Cc3ccccc3)c2c1=O`, the pIC50 is 8.05.

As for `CCOC(=O)c1cn(Cc2ccccc2)c2sc(-c3cccc(OC)c3)c(CN(C)Cc3ccccc3)c2c1=O`, the pIC50 is 6.30.

As for `CCC(=O)c1cn(Cc2c(F)cccc2F)c2sc(-c3ccc(NC(=O)C(C)C)cc3)c(CN(C)Cc3ccccc3)c2c1=O`, the pIC50 is 9.40.

Consider `CCOC(=O)c1cn(Cc2cccc(F)c2)c2sc(-c3ccc(OC)cc3)c(CN(C)Cc3ccccc3)c2c1=O`, for which the pIC50 is 6.52.

On to `CCOC(=O)c1cn(Cc2ccc(OC)cc2)c2sc(-c3ccc(OC)cc3)c(CN(C)Cc3ccccc3)c2c1=O`, for which the negative logarithm of the IC50 (pIC50) was 6.52.

For the molecule `CCOC(=O)c1cn(Cc2ccccc2OC)c2sc(-c3ccccc3OC)c(CN(C)Cc3ccccc3)c2c1=O`, the negative logarithm of the IC50 (pIC50) was 6.15.

Take `CCOC(=O)c1cn(Cc2c(F)cccc2F)c2sc(-c3ccc(NC(=O)NC)cc3)c(CN(C)Cc3ccccc3)c2c1=O`: the pIC50 is 10.22.

For the molecule `CC(C)C(=O)Nc1ccc(-c2sc3c(c2CN(C)Cc2ccccc2)c(=O)c(C(=O)c2ccccc2)cn3Cc2c(F)cccc2F)cc1`, the pIC50 was 10.00.

With `CCOC(=O)c1cn(Cc2ccccc2)c2sc(-c3ccc(NC(=O)C(C)C)cc3)c(CN(C)Cc3ccccc3)c2c1=O`, the pIC50 was 9.22.

With `CCOC(=O)c1cn(Cc2ccccc2F)c2sc(-c3ccc(N)cc3)c(CN(C)Cc3ccccc3)c2c1=O`, the pIC50 is 7.40.

Regarding `CCOC(=O)c1cnc2sc(-c3ccc(OC)cc3)c(CN(C)Cc3ccccc3)c2c1O`, the pIC50 was less than 4.70.

Consider `CC(C)C(=O)Nc1ccc(-c2sc3c(c2CN(C)Cc2ccccc2)c(=O)c(C(=O)C(C)C)cn3Cc2c(F)cccc2F)cc1`, for which the pIC50 is 9.70.

For `CC(C)C(=O)Nc1ccc(-c2sc3c(c2CN(C)Cc2ccccc2)c(=O)c(C(O)C(C)C)cn3Cc2c(F)cccc2F)cc1` (stereo unspecified), the pIC50 was 9.40.

Take `CCOC(=O)c1cn(Cc2ccc(F)cc2)c2sc(-c3ccc(OC)cc3)c(CN(C)Cc3ccccc3)c2c1=O`: the pIC50 was 6.40.

Take `CCOC(=O)c1cn(Cc2ccccc2F)c2sc(-c3ccc(NC(=O)CC)cc3)c(CN(C)Cc3ccccc3)c2c1=O`: the pIC50 was 9.40.

For the molecule `CCOC(=O)c1cn(Cc2ccccc2)c2sc(-c3ccc(OC)cc3)c(CN(C)Cc3ccccc3)c2c1=O`, the negative-log IC50 (pIC50) is 6.70.

On to `CCOC(=O)c1cn(Cc2ccccc2F)c2sc(-c3ccc(NC(C)=O)cc3)c(CN(C)Cc3ccccc3)c2c1=O`, for which the pIC50 was 8.70.

Consider `CCC(=O)Nc1ccc(-c2sc3c(c2CN(C)Cc2ccccc2)c(=O)c(C(=O)NC(C)C)cn3Cc2c(F)cccc2F)cc1`, for which the pIC50 was 8.10.

In the case of `CCOC(=O)c1cn(Cc2ccccc2F)c2sc(-c3ccc(NC(=O)NC)cc3)c(CN(C)Cc3ccccc3)c2c1=O`, the pIC50 is 10.15.

As to `CCOC(=O)c1cn(Cc2ccccc2OC)c2sc(-c3ccc(OC)cc3)c(CN(Cc3ccccc3)C(C)=O)c2c1=O`, the pIC50 is 5.15.

`CCOC(=O)c1cn(Cc2ccccc2OC)c2sc(-c3ccc(OC)cc3)c(CN(CC)Cc3ccccc3)c2c1=O`: the pIC50 is 6.52.

For the molecule `CCOC(=O)c1cn(Cc2c(F)cccc2F)c2sc(-c3ccc(NC(=O)CC)cc3)c(CN(C)Cc3ccccc3)c2c1=O`, the pIC50 was 10.00.

Take `CCOC(=O)c1cn(Cc2ccccc2F)c2sc(-c3ccc(NC(=O)c4ccccc4)cc3)c(CN(C)Cc3ccccc3)c2c1=O`: the pIC50 is 9.00.

`CCOC(=O)c1cn(Cc2ccccc2C#N)c2sc(-c3ccc(OC)cc3)c(CN(C)Cc3ccccc3)c2c1=O`: the pIC50 is 7.00.

Regarding `CCOC(=O)c1cn(Cc2ccccc2OC)c2sc(-c3ccc(OC)cc3)c(CN(C)C)c2c1=O`, the pIC50 is 6.30.

Consider `CC(C)C(=O)c1cn(Cc2c(F)cccc2F)c2sc(-c3ccc(NC(=O)CO)cc3)c(CN(C)Cc3ccccc3)c2c1=O`, for which the pIC50 is 9.70.

As to `CNC(=O)Nc1ccc(-c2sc3c(c2CN(C)Cc2ccccc2)c(=O)c(C(=O)C(C)C)cn3Cc2c(F)cccc2F)cc1`, the pIC50 was 10.00.

Staying with this data set, now noted: cho.
As to `CCOC(=O)c1cn(Cc2ccccc2F)c2sc(-c3ccc(OC)cc3)c(CN(C)Cc3ccccc3)c2c1=O`, the pIC50 is 7.52.

Another data set has as its target T1, Gonadotropin-releasing hormone receptor. In words: Inhibition of LHRH-stimulated arachidonic acid release in CHO cells expressing human LHRH receptor. The format is functional, cell-based.
Settings: not given
A digest of the protocol:
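CHO cells stably expressing human or monkey LHRH receptor, seeded at 4 × 10⁴ cells/well and cultured 1 day, then labelled 1 day with [³H]arachidonic acid (11 kBq/well). Washed in DMEM with 20 mM HEPES and 0.2% BSA, preincubated with compound 60 min at 37 °C, then stimulated with LHRH (1 nM) for 40 min at 37 °C.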
For `CC(C)C(=O)c1cn(Cc2c(F)cccc2F)c2sc(-c3ccc(NC(=O)C4(O)CC4)cc3)c(CN(C)Cc3ccccc3)c2c1=O`, the pIC50 is 10.00.

Regarding `CNC(=O)Nc1ccc(-c2sc3c(c2CN(C)Cc2ccccc2)c(=O)c(C(=O)C(C)C)cn3Cc2c(F)cccc2F)cc1`, the pIC50 was 10.15.

Another data set addresses T2, Gonadotropin-releasing hormone receptor (Homo sapiens) (UniProt P30968).
T2 sequence (whole entry): T1 sequence (P30968 whole entry)
The data set can be described thus: Inhibition of [125I]leuprorelin binding to human recombinant LHRH receptor at 20 uM.
Settings: not given
A digest of the protocol: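 Membranes (0.2 mg/mL) from CHO cells stably expressing cloned human LHRH receptor, incubated 60 min at 25 °C with [125I]leuprorelin and test compound in Tris buffer pH 7.5 containing EDTA, BSA, NaN3 and protease inhibitors. Bound ligand separated by filtration on PEI-coated glass-fibre filters. Nonspecific binding taken with 1 µM unlabelled leuprorelin.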
`CCOC(=O)c1cn(Cc2ccccc2OC)c2sc(-c3ccc(OC)cc3)c(CNc3ccccc3)c2c1=O`: the inhibition was 42%.

Test system in a further data set: not listed separately
In words: Distribution coefficient, log D of the compound. The following applies: octanol/water.
`CC(C)C(=O)Nc1ccc(-c2sc3c(c2CN(C)Cc2ccccc2)c(=O)c(C(=O)C(C)C)cn3Cc2c(F)cccc2F)cc1` gave a logD of 6.33.

A further data set addresses T3, Gonadotropin-releasing hormone receptor (Rattus norvegicus, UniProt P30969).
T3 sequence (P30969 whole entry): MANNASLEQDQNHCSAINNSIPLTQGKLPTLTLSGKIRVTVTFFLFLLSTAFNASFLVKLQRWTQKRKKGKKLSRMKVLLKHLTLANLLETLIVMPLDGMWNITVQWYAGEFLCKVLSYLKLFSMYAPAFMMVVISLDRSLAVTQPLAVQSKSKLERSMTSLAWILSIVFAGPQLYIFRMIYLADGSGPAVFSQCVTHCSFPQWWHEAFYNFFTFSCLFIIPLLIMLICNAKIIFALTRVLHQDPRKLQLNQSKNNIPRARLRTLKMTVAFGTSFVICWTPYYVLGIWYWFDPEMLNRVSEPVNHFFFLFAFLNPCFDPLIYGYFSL
In words: Inhibition of [125I]leuprorelin binding to rat anterior pituitary LHRH receptor.
Settings: not given
Take `CC(C)C(=O)c1cn(Cc2c(F)cccc2F)c2sc(-c3ccc(NC(=O)C4(O)CC4)cc3)c(CN(C)Cc3ccccc3)c2c1=O`: the pIC50 was 6.82.

`CNC(=O)Nc1ccc(-c2sc3c(c2CN(C)Cc2ccccc2)c(=O)c(C(=O)C(C)C)cn3Cc2c(F)cccc2F)cc1` showed a pIC50 of 6.70.

The term pIC50 denotes −log10 of the IC50, conventionally taken in molar units. The inhibition is how much of the control response was suppressed. As usually defined, the logD is lipophilicity at a set pH, counting ionised and neutral species. A higher logD goes with higher lipophilicity.
